≈ marks a conversion by molar mass, not a printed value.
Experiments:
THP-1 [1] = test: Antiinflammatory activity in human THP1 cells assessed as inhibition of LPS-induced IL6 release at 10 uM after 24 hrs by ELISA; format: functional; details: THP-1, 24 h
In short: (§1)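 THP-1 cells grown in RPMI 1640 with 10% FBS, penicillin and streptomycin, then PMA-differentiated. Compounds in 0.5% DMSO preincubated 30 min at 37 °C before LPS (E. coli 0127:B8) stimulation. TNF-α and IL-6 release measured by kit per the manufacturer (BD Biosciences). Percent inhibition calculated relative to control. Dexamethasone 1 µM as reference.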

THP-1 [2] = test: Antiinflammatory activity in human THP1 cells assessed as inhibition of LPS-induced TNFalpha release at 10 uM after 24 hrs by ELISA; format: functional; details: THP-1, 24 h; in short: as §1
THP-1 [3] = test: Cytotoxicity against human THP1 cells assessed as CCK8 release at 10 uM after 24 hrs by ELISA; format: cell-based; details: thp-1, 24 h
In short: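 Same THP-1 cytokine-assay cells, with compounds in 0.5% DMSO and LPS stimulation, were scored in parallel for cytotoxicity by CCK-8.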

ACHN = test: Anticancer activity against human ACHN cells at 10 uM after 48 hrs by propidium iodide fluorescence assay; format: functional
In short: (§2)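 Propidium iodide DNA-fluorescence assay. Seeding 3000–7500 cells/well, 24 h recovery at 37 °C in 5% CO₂. Compounds in 0.1% DMSO added to triplicate wells at 10 µM. Flavopiridol 700 nM and gemcitabine 500 nM as reference inhibitors. Plates frozen at −80 °C for 24 h, thawed to room temperature, fluorescence read at excitation 530 nm and emission 620 nm. Percent cytotoxicity calculated.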

PANC-1 = test: Anticancer activity against human PANC1 cells at 10 uM after 48 hrs by propidium iodide fluorescence assay; format: functional; in short: as §2
Calu-1 = test: Anticancer activity against human Calu1 cells at 10 uM after 48 hrs by propidium iodide fluorescence assay; format: functional; in short: as §2
NCI-H460 = test: Anticancer activity against human H460 cells at 10 uM after 48 hrs by propidium iodide fluorescence assay; format: functional; in short: as §2
HCT-116 = test: Anticancer activity against human HCT116 cells at 10 uM after 48 hrs by propidium iodide fluorescence assay; format: functional; in short: as §2
Escherichia coli [4] = test: Antibacterial activity against Escherichia coli MTCC 1650 after 24 hrs; format: functional; details: MTCC 1650, 24 h
In short: (§3)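 Agar well diffusion on Mueller Hinton agar seeded with 0.1 mL of a 10⁵ cfu/mL suspension in 0.85% saline. Compounds dissolved in DMSO, final concentrations 25–250 µg/mL, 0.1 mL loaded per 6 mm well. DMSO (1%) control; tetracycline (10 µg/mL) reference. Duplicate plates incubated 24 h at 37 °C. Inhibition zone read in mm. MIC taken as lowest concentration giving complete growth inhibition.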

Proteus vulgaris [5] = test: Antibacterial activity against Proteus vulgaris MTCC 1771 after 24 hrs; format: functional; details: MTCC 1771, 24 h; in short: as §3
Klebsiella pneumoniae [6] = test: Antibacterial activity against Klebsiella pneumoniae NCIM 2957 after 24 hrs; format: functional; details: NCIM 2957, 24 h; in short: as §3
Staphylococcus aureus [7] = test: Antibacterial activity against Staphylococcus aureus MTCC 96 after 24 hrs; format: functional; details: MTCC 96, 24 h; in short: as §3
Bacillus subtilis [8] = test: Antibacterial activity against Bacillus subtilis MTCC 1789 after 24 hrs; format: functional; details: MTCC 1789, 24 h; in short: as §3
Escherichia coli [9] = test: Antibacterial activity against Escherichia coli MTCC 1650 at 50 ug/ml after 24 hrs agar diffusion method; format: functional; details: MTCC 1650, 24 h, read-out: IZ; in short: as §3
Proteus vulgaris [10] = test: Antibacterial activity against Proteus vulgaris MTCC 1771 at 50 ug/ml after 24 hrs agar diffusion method; format: functional; details: MTCC 1771, 24 h, read-out: IZ; in short: as §3
Bacillus subtilis [11] = test: Antibacterial activity against Bacillus subtilis MTCC 1789 at 50 ug/ml after 24 hrs agar diffusion method; format: functional; details: MTCC 1789, 24 h, read-out: IZ; in short: as §3
Aspergillus flavus = test: Antifungal activity against Aspergillus flavus MTCC 2501 at 100 ug/ml after 48 hrs agar diffusion method; format: functional; details: MTCC 2501, 48 h, read-out: IZ
In short: (§4)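 Fungal spore suspensions in sterile distilled water adjusted to 10⁶ cfu/mL; 0.1 mL spread on Sabouraud dextrose agar. Wells of 6 mm filled with 0.1 mL compound dilution in DMSO. DMSO (1%) control; nystatin (30 µg/mL) reference. Duplicate plates incubated at 28 °C for 48 h. Activity read as inhibition zone diameter in mm.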

Klebsiella pneumoniae [12] = test: Antibacterial activity against Klebsiella pneumoniae NCIM 2957 at 50 ug/ml after 24 hrs agar diffusion method; format: functional; details: NCIM 2957, 24 h, read-out: IZ; in short: as §3
Staphylococcus aureus [13] = test: Antibacterial activity against Staphylococcus aureus MTCC 96 at 50 ug/ml after 24 hrs agar diffusion method; format: functional; details: MTCC 96, 24 h, read-out: IZ; in short: as §3
Trichoderma viride = test: Antifungal activity against Trichoderma viride MTCC 167 at 100 ug/ml after 48 hrs agar diffusion method; format: functional; details: MTCC 167, 48 h, read-out: IZ; in short: as §4
Aspergillus niger = test: Antifungal activity against Aspergillus niger MTCC 1781 at 100 ug/ml after 48 hrs agar diffusion method; format: functional; details: MTCC 1781, 48 h, read-out: IZ; in short: as §4
Penicillium chrysogenum = test: Antifungal activity against Penicillium chrysogenum MTCC 1996 at 100 ug/ml after 48 hrs agar diffusion method; format: functional; details: MTCC 1996, 48 h, read-out: IZ; in short: as §4

Row | SMILES | inhibition at 10 µM (THP-1 [1]) [%] | inhibition at 10 µM (THP-1 [2]) [%] | Activity (THP-1 [3]) [%] | Activity (ACHN) [%] | Activity (PANC-1) [%] | Activity (Calu-1) [%] | Activity (NCI-H460) [%] | Activity (HCT-116) [%] | MIC (Escherichia coli [4]) [µg/mL] | MIC (Proteus vulgaris [5]) [µg/mL] | MIC (Klebsiella pneumoniae [6]) [µg/mL] | MIC (Staphylococcus aureus [7]) [µg/mL] | MIC (Bacillus subtilis [8]) [µg/mL] | zone of inhibition at 50 µg/mL (Escherichia coli [9]) [mm] | zone of inhibition at 50 µg/mL (Proteus vulgaris [10]) [mm] | zone of inhibition at 50 µg/mL (Bacillus subtilis [11]) [mm] | zone of inhibition at 100 µg/mL (Aspergillus flavus) [mm] | zone of inhibition at 50 µg/mL (Klebsiella pneumoniae [12]) [mm] | zone of inhibition at 50 µg/mL (Staphylococcus aureus [13]) [mm] | zone of inhibition at 100 µg/mL (Trichoderma viride) [mm] | other results
1 | COc1ccc(C(=O)/C=C/C=C(\Cl)c2ccc(F)cc2)c(OC)c1 | 44 | 0 | 0 | 30 | 23 | 36 | 26 | 14 | 50 (≈ 144 µM) | 50 (≈ 144 µM) | 50 (≈ 144 µM) | 50 (≈ 144 µM) | 50 (≈ 144 µM) | 11 | 16 | 10 | 10 |  |  |  | 
2 | COc1ccc(C(=O)/C=C/C=C(\Cl)c2cccc(Cl)c2)cc1 | 3 | 1 | 35 | 22 | 18 | 20 | 26 | 31 | 50 (≈ 150 µM) | 50 (≈ 150 µM) | 50 (≈ 150 µM) | 50 (≈ 150 µM) | 50 (≈ 150 µM) | 10 | 15 | 15 | 8 | 17 | 13 | 11 | 
3 | COc1ccc(C(=O)/C=C/C=C(\Cl)c2ccc(Cl)cc2)c(OC)c1 | 43 | 0 | 0 | 37 | 32 | 32 | 21 | 26 | 50 (≈ 138 µM) | 50 (≈ 138 µM) | 50 (≈ 138 µM) | 50 (≈ 138 µM) | 50 (≈ 138 µM) | 10 | 18 | 14 | 12 | 15 | 13 | 12 | zone of inhibition at 100 µg/mL (Aspergillus niger): 14 mm; zone of inhibition at 100 µg/mL (Penicillium chrysogenum): 14 mm

Reference: ChEMBL document CHEMBL1157556, “Synthesis and biological screening of a combinatorial library of beta-chlorovinyl chalcones as anticancer, anti-inflammatory and antimicrobial agents” (Bioorg Med Chem, 2010)
